According to ChEMBL document CHEMBL4414600, “Discovery of a Furanopyrimidine-Based Epidermal Growth Factor Receptor Inhibitor (DBPR112) as a Clinical Candidate for the Treatment of Non-Small Cell Lung Cancer” (J Med Chem, 2019):

How the values were obtained:
[1] = Tmax in rat at 23.6 mg/kg, po; format: ADME, organism-based; conditions: in vivo
Method in brief: (§1)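 Rat pharmacokinetics: single IV injection at 5 mg/kg or oral dosing at 20 mg/kg (23.6 mg/kg oral for one compound). Plasma parameters t1/2, CL, Vss, AUC(0-inf), Cmax, Tmax and oral bioavailability F were derived from the concentration–time profiles.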

[2] = Oral bioavailability in rat at 23.6 mg/kg; format: ADME, organism-based; conditions: in vivo; method in brief: as §1
[3] = Toxicity in athymic NU-Fox1nu nude mouse xenografted with human HCC827 cells assessed as induction of adverse effects at 20 to 50 mg/kg, po dosed via gavage for 5 days/week for 2 consecutive weeks; format: organism-based; conditions: in vivo, 120 h
Method in brief: (§2)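 Male athymic NU-Fox1nu nude mice, 6–8 weeks old, were inoculated subcutaneously at the left flank with 5x10^6 HCC827 (exon 19 Del E746_A750) cells. Oral gavage began at a mean tumor size of about 500 mm³, in 1% methylcellulose/0.5% Tween 80/98.5% water, once daily on days 1-5 and 8-12. Tumor volume (V = 0.5 a × b², caliper) and body weight were tracked.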

[4] = in vivo; conditions: rat, po, 23.6 mg/kg
[5] = system: NCI-H1975; conditions: Homo sapiens, at 312.5 to 20000 nM
[6] = molecular target: Serine/threonine-protein kinase 10 (Homo sapiens) (UniProt O94804); assay: Binding affinity to wild-type human partial length LOK (E16 to V314 residues) expressed in bacterial expression system assessed as residual binding level at 10000 nM by Kinomescan method relative to control
Sequence of Serine/threonine-protein kinase 10 (Homo sapiens) (O94804 whole entry, looked up, the tested form may be a part): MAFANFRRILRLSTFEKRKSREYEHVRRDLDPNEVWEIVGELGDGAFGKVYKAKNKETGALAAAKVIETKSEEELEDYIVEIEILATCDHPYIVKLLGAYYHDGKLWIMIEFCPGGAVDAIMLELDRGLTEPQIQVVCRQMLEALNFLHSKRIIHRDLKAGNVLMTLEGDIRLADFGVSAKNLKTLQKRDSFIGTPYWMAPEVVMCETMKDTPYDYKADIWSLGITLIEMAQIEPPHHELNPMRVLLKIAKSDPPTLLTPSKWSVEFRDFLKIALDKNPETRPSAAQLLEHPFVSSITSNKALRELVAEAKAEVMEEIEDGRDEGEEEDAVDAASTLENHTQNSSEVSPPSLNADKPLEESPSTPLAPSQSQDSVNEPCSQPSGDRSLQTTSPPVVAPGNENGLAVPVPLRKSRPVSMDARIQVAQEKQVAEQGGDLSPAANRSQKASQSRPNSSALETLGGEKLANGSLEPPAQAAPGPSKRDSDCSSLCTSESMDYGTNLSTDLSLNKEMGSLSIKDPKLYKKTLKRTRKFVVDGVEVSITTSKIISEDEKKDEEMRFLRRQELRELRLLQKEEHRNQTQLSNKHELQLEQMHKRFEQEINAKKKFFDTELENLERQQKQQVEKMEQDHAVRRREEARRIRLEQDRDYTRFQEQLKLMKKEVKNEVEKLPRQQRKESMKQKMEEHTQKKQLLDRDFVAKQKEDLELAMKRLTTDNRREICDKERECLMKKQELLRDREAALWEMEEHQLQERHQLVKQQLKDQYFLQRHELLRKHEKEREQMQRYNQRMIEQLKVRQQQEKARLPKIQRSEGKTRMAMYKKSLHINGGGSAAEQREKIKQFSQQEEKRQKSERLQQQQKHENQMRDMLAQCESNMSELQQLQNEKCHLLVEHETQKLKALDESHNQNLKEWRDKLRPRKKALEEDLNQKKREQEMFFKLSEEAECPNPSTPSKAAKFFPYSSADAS
Method in brief: (§3)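 KINOMEScan competition binding panel run at 10,000 nM compound, with results expressed as percent of control binding. S(10) is the fraction of non-mutant kinases below 10% of control, out of 395 tested.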

[7] = Toxicity in athymic NU-Fox1nu nude mouse xenografted with human HCC827 cells assessed as effect on body weight at 20 to 50 mg/kg, po dosed via gavage for 5 days/week for 2 consecutive weeks; format: organism-based; conditions: in vivo, 120 h; method in brief: as §2
[8] = Toxicity in nude BALB/c mouse xenografted with human NCI-H1975 cells assessed as induction of body weight loss at 50 mg/kg, po QD for 15 days relative to control; format: organism-based; conditions: in vivo, 360 h
Method in brief: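 H1975 cells were grown in RPMI1640 with 10% heat-inactivated FBS at 37 °C, 5% CO2, and passaged by trypsin-EDTA. 5x10^6 cells in 0.1 ml PBS were injected subcutaneously at the right flank of BALB/c nude mice. Oral QD dosing for 15 days began at a mean tumor size of 147 mm³, n = 5 per group.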

[9] = molecular target: Receptor tyrosine-protein kinase erbB-4 (Homo sapiens) (UniProt Q15303); assay: Binding affinity to wild-type human partial length ERBB4 (L690 to K994 residues) expressed in bacterial expression system assessed as residual binding level at 10000 nM by Kinomescan method relative to control; method in brief: as §3
Sequence of Receptor tyrosine-protein kinase erbB-4 (Homo sapiens) (Q15303 whole entry, the tested form may be a part): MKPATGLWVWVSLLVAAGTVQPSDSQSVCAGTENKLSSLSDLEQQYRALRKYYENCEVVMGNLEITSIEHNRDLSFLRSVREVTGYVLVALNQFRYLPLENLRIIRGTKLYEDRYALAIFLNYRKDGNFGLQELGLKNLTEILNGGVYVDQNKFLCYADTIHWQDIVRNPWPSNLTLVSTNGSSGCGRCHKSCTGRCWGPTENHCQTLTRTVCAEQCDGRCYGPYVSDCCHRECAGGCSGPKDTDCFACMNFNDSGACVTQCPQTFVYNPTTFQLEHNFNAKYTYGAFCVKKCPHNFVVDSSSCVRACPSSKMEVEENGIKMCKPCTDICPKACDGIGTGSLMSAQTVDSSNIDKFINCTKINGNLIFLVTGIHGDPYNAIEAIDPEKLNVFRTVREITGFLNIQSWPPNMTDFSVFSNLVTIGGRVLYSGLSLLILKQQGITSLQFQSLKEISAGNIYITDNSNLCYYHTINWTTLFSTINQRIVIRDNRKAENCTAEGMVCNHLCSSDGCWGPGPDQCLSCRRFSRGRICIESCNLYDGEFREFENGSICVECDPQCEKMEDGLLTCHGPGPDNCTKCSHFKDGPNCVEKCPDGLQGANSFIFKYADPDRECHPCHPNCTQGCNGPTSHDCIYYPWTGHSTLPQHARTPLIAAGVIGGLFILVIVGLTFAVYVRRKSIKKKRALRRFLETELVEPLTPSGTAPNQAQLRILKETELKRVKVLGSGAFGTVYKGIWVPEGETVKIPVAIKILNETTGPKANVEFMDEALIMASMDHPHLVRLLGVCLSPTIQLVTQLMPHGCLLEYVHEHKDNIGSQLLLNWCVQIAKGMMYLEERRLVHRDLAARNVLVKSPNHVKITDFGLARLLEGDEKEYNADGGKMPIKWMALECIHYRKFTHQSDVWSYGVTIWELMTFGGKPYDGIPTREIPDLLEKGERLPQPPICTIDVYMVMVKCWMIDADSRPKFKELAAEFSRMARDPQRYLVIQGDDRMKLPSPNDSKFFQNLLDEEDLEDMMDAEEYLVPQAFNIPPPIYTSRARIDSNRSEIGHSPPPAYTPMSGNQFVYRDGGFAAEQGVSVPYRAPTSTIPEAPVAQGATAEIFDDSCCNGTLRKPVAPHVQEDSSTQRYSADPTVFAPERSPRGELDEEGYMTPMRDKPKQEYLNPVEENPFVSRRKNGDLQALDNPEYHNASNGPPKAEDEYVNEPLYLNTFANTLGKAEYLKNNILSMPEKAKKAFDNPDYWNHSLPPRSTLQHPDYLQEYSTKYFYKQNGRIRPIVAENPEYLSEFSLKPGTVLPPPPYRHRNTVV

[10] = molecular target: T1, Tyrosine-protein kinase TXK (Homo sapiens) (UniProt P42681); assay: Binding affinity to wild-type human partial length TXK (L238 to W527 residues) expressed in bacterial expression system assessed as residual binding level at 10000 nM by Kinomescan method relative to control; method in brief: as §3
T1 sequence (whole entry): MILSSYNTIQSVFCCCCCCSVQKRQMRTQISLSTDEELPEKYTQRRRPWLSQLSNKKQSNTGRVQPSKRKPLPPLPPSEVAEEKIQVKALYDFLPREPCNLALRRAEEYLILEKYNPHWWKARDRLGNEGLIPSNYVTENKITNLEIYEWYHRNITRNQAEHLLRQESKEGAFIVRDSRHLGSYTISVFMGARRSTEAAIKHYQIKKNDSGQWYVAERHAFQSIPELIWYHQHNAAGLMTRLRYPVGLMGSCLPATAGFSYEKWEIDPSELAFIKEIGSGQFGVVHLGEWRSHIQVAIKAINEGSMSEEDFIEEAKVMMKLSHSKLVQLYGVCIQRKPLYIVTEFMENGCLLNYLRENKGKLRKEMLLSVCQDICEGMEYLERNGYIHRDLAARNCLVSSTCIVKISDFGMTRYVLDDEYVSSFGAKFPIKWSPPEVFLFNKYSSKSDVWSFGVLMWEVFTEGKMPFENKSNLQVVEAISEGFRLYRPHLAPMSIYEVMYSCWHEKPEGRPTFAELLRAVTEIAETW

[11] = molecular target: Receptor tyrosine-protein kinase erbB-2 (Homo sapiens) (UniProt P04626); assay: Binding affinity to wild-type human partial length ERBB2 (K646 to V1225 residues) expressed in mammalian expression system assessed as residual binding level at 10000 nM by Kinomescan method relative to control
Sequence of Receptor tyrosine-protein kinase erbB-2 (Homo sapiens) (P04626 whole entry, the tested form may be a part): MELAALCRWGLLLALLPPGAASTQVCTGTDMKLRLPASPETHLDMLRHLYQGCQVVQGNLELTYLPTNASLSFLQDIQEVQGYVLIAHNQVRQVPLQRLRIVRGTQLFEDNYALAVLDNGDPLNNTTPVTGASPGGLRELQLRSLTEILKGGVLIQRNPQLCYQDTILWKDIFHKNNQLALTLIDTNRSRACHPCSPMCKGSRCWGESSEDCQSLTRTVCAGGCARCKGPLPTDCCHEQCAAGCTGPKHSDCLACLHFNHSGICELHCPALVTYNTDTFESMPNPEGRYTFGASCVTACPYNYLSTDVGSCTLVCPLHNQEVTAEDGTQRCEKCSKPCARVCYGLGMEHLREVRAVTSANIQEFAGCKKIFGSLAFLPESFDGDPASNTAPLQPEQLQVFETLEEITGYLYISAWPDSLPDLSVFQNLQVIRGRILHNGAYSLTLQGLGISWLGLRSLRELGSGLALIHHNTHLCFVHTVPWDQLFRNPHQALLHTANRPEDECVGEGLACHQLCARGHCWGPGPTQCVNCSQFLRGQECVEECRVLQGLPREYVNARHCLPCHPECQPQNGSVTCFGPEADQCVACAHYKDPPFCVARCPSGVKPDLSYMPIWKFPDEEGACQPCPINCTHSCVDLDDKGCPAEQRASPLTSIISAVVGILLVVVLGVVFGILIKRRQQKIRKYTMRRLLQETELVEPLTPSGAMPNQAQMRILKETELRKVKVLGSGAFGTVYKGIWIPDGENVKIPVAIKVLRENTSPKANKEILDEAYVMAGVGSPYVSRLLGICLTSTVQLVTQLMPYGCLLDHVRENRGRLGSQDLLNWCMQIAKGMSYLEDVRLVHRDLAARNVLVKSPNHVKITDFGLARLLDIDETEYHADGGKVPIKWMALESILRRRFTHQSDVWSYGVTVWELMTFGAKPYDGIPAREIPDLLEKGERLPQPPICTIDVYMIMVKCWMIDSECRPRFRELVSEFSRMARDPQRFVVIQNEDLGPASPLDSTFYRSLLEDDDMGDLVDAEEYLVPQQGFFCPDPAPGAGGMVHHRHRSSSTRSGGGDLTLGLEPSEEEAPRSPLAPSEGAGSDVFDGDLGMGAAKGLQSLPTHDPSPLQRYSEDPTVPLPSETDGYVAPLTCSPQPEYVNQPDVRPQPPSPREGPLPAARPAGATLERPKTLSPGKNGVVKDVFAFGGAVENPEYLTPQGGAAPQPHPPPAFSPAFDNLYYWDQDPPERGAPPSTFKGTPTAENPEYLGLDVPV
Method in brief: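 KINOMEscan competition-binding profiling at a single concentration of 10,000 nM across a panel that included 395 non-mutant kinases. Binding is read out as percent of control. Kinases with less than 10% of control were counted as hits for the S(10) selectivity score, which is the number of non-mutant hits divided by the number of non-mutant kinases tested.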

[12] = Toxicity in ICR mouse at 100 mg/kg, po QD for 2 weeks; format: organism-based; conditions: in vivo, 336 h

## CN(C)C/C=C/C(=O)Nc1cccc(-c2c(-c3ccccc3)oc3ncnc(N[C@H](CO)c4ccccc4)c23)c1
[1]
  Tmax: 3.3 h
[2]
  bioavailability: 41.5%
[3]
  Activity: Non-Toxic
[4]
  half-life: 3.4 h
[5]
  inhibition: Dose-dependent effect
[6]
  Activity: < 10%
[7]
  Activity: Non-Toxic
[8]
  Activity: Non-Toxic
[9]
  Activity: 0.05%
[10]
  Activity: < 10%
[11]
  Activity: 0%
[12]
  Activity: Toxic
